# Assay results published in ChEMBL document CHEMBL1759837, “Studies on chemical modification and biology of a natural product, gambogic acid (III): determination of the essential pharmacophore for biological activity” (Eur J Med Chem, 2011).
# The source made the active and inactive calls. The calls are words filed in the database; no cut-off is given here.
# Tests used:
# SMMC-7721 = experiment: Antiproliferative activity against human SMMC7721 cells after 24 hrs by MTT assay; assay type: functional, cell-based; details: SMMC-7721, 24 h
# Summary of the method: (§1)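 Cells grown at 37 °C in humidified 5% CO2 with benzylpenicillin and streptomycin. Compounds came from 0.01 mol/L DMSO stocks and were tested at eight two-fold dilutions in triplicate, with medium-only controls, for 24 h. MTT absorbance was read at 570 nm. Survival = A_treatment/A_control × 100. IC50 is the concentration giving 50% viability inhibition, as the mean of two separate experiments.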
# HepG2 [1] = experiment: Induction of apoptosis in human HepG2 cells assessed as pre-necrotic cells at 4 uM after 24 hrs using annexin V-propidium iodide staining by flow cytometry (reference value: 0.5%); assay type: functional
# HepG2 [2] = experiment: Induction of apoptosis in human HepG2 cells assessed as pre-necrotic cells at 1 uM after 24 hrs using annexin V-propidium iodide staining by flow cytometry (reference value: 0.5%); assay type: functional
# HepG2 [3] = experiment: Antiproliferative activity against human HepG2 cells after 24 hrs by MTT assay; assay type: functional, cell-based; details: HepG2, 24 h
# Summary of the method: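 Tetrazolium MTT viability test; cells exposed to compound 24 h, absorbance read at 570 nm. Survival ratio = A treated / A control × 100%; IC50 is the concentration giving 50% loss of viability. Eight concentrations in two-fold dilutions, triplicate wells, mean of two separate experiments. Compounds dissolved in DMSO (0.01 mol/L stock); control wells received medium only.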
# HepG2 [4] = experiment: Induction of apoptosis in human HepG2 cells assessed as late apoptotic cells at 2 uM after 24 hrs using annexin V-propidium iodide staining by flow cytometry (reference value: 3.4%); assay type: functional
# HepG2 [5] = experiment: Induction of apoptosis in human HepG2 cells assessed as effect on bax protein expression at 1 uM after 24 hrs by Western blot analysis; assay type: functional, cell-based
# Summary of the method: (§2)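 HepG2 cells treated 24 h at 1, 2 or 4 µM. Lysed in Tris-Cl pH 6.8 buffer containing SDS, glycerol, β-mercaptoethanol, PMSF and aprotinin; cleared at 12 000 × g, 15 min, 4 °C. Protein measured by BCA. Samples run on 15% SDS-PAGE, transferred to PVDF, probed overnight at 4 °C with primary antibodies against bcl-2, bax and pro-caspase-3, then IRDye 800 secondary 1 h at 37 °C.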
# HepG2 [6] = experiment: Cell cycle arrest in human HepG2 cells assessed as accumulation at G2/M phase at 2 uM after 24 hrs using propidium iodide by Flow cytometry; assay type: functional, cell-based
# Summary of the method: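 HepG2 cells synchronised by 24 h serum starvation, then treated 24 h at 1, 2 or 4 µM. Cells fixed overnight in 70% ethanol at 4 °C and stained 15 min at 37 °C in the dark with hypotonic PI solution (0.1% sodium citrate, 0.1% Triton X-100, 0.05 mg/ml PI, 0.01 mg/ml RNase). DNA content measured by flow cytometry.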
# HepG2 [7] = experiment: Induction of apoptosis in human HepG2 cells assessed as decrease in pro-caspase-3 expression at 2 uM after 24 hrs by Western blot analysis; assay type: functional, cell-based; summary of the method: as §2
# Mus musculus [8] = experiment: Toxicity in Kunming mouse xenografted with human HepG2 cells assessed as change in body weight at 25 mg/kg, iv administered 24 hrs after tumor implantation one dose per two day for total of four treatment measured after 24 hrs last postdose (reference value: 20.20 +/- 1.14 g); assay type: organism-based; parameters: dose 25 mg/kg, route intravenous; details: in vivo
# HepG2 [9] = experiment: Induction of apoptosis in human HepG2 cells assessed as effect on bax protein expression at 4 uM after 24 hrs by Western blot analysis; assay type: functional, cell-based; summary of the method: as §2
# HepG2 [10] = experiment: Induction of apoptosis in human HepG2 cells assessed as decrease in bcl-2 expression at 2 uM after 24 hrs by Western blot analysis; assay type: functional, cell-based; summary of the method: as §2
# [11] = system: Heps hepatoma (Mus musculus); experiment: Antitumor activity against murine Heps hepatoma cells transplanted in Kunming mouse assessed as tumor growth inhibition at 50 mg/kg, iv administered 24 hrs after tumor implantation one dose per two day for total of four treatment measured after 24 hrs last postdose relative to control
# HepG2 [12] = experiment: Induction of apoptosis in human HepG2 cells assessed as decrease in pro-caspase-3 expression at 1 uM after 24 hrs by Western blot analysis; assay type: functional, cell-based; summary of the method: as §2
# HepG2 [13] = experiment: Induction of apoptosis in human HepG2 cells assessed as early apoptotic cells at 2 uM after 24 hrs using annexin V-propidium iodide staining by flow cytometry (reference value: 3%); assay type: functional
# HepG2 [14] = experiment: Induction of apoptosis in human HepG2 cells assessed as appearance of necrosis at 4 uM after 24 hrs by light microscopy; assay type: functional, cell-based
# Summary of the method: (§3)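 HepG2 cells seeded at 1 × 10⁵ cells/well and treated 24 h at 1, 2 or 4 µM. Living cells first viewed under inverted light microscope (×200). Cells then fixed 20 min in 4% paraformaldehyde, stained 10 min with DAPI (1 mg/ml) and examined by fluorescence microscopy (×400, 340 nm excitation) for nuclear changes and apoptotic bodies.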
# HepG2 [15] = experiment: Induction of apoptosis in human HepG2 cells assessed as nuclear condensation at 1 to 4 uM after 24 hrs using DAPI staining by fluorescent microscopy; assay type: functional, cell-based; summary of the method: as §3
# HepG2 [16] = experiment: Induction of apoptosis in human HepG2 cells assessed as decrease in pro-caspase-3 expression at 4 uM after 24 hrs by Western blot analysis; assay type: functional, cell-based; summary of the method: as §2
# HepG2 [17] = experiment: Induction of apoptosis in human HepG2 cells assessed as late apoptotic cells at 4 uM after 24 hrs using annexin V-propidium iodide staining by flow cytometry (reference value: 3.4%); assay type: functional
# HepG2 [18] = experiment: Induction of apoptosis in human HepG2 cells assessed as decrease in bcl-2 expression at 1 uM after 24 hrs by Western blot analysis; assay type: functional, cell-based; summary of the method: as §2
# HepG2 [19] = experiment: Induction of apoptosis in human HepG2 cells assessed as effect on bax protein expression at 2 uM after 24 hrs by Western blot analysis; assay type: functional, cell-based; summary of the method: as §2
# [20] = system: Heps hepatoma (Mus musculus); experiment: Antitumor activity against murine Heps hepatoma cells transplanted in Kunming mouse assessed as tumor growth inhibition at 12.5 mg/kg, iv administered 24 hrs after tumor implantation one dose per two day for total of four treatment measured after 24 hrs last postdose relative to control
# MCF7 = experiment: Antiproliferative activity against human MCF7 cells after 24 hrs by MTT assay; assay type: functional, cell-based; details: MCF7, 24 h; summary of the method: as §1
# HepG2 [21] = experiment: Induction of apoptosis in human HepG2 cells assessed as viable cells at 4 uM after 24 hrs using annexin V-propidium iodide staining by flow cytometry (reference value: 93.2%); assay type: functional; details: HepG2, 24 h, read-out: Activity
# Mus musculus [22] = experiment: Toxicity in Kunming mouse xenografted with human HepG2 cells assessed as irritation on vein vascular at 12.5 to 50 mg/kg, iv administered 24 hrs after tumor implantation one dose per two day for total of four treatment measured after 24 hrs last postdose; assay type: organism-based; parameters: dose 12.5-50 mg/kg, route intravenous; details: in vivo
# HepG2 [23] = experiment: Induction of apoptosis in human HepG2 cells assessed as viable cells at 2 uM after 24 hrs using annexin V-propidium iodide staining by flow cytometry (reference value: 93.2%); assay type: functional; details: HepG2, 24 h, read-out: Activity
# HepG2 [24] = experiment: Induction of apoptosis in human HepG2 cells assessed as cell membrane blebbing and shrinkage at 4 uM after 24 hrs using by inverted light microscopy; assay type: functional, cell-based; summary of the method: as §3
smiles,measurement,setting,value
CC(C)=CCC12OC(C)(C)C3CC(C=C4C(=O)c5c(O)cccc5OC431)C2=O (stereo unspecified),IC50,SMMC-7721,8.06 µM
same,Activity,HepG2 [1],1.1%
same,Activity,HepG2 [2],0.8%
same,IC50,HepG2 [3],2.37 µM
same,Activity,HepG2 [4],8.1%
same,Activity,HepG2 [5],inactive
same,Activity,HepG2 [6],Active
same,Activity,HepG2 [7],Active
same,Activity,Mus musculus [8],29.4 g
same,Activity,HepG2 [9],inactive
same,Activity,HepG2 [10],Active
same,inhibition in vivo at 50 mg/kg,[11],49.2%
same,Activity,HepG2 [12],Active
same,Activity,HepG2 [13],18.9%
same,Activity,HepG2 [14],Active
same,Activity,HepG2 [15],Active
same,Activity,HepG2 [16],Active
same,Activity,HepG2 [17],7.4%
same,Activity,HepG2 [18],Active
same,Activity,HepG2 [19],inactive
same,inhibition in vivo at 12.5 mg/kg,[20],14.9%
same,IC50,MCF7,9.16 µM
same,viability at 4 µM,HepG2 [21],68.2%
same,Activity,Mus musculus [22],Non-toxic
same,viability at 2 µM,HepG2 [23],71.9%
same,Activity,HepG2 [24],Active
